Data published in ChEMBL document CHEMBL4385654, “Inhibitory effects of N-(acryloyl)benzamide derivatives on tyrosinase and melanogenesis” (Bioorg Med Chem, 2019).
Activity calls are given as the source filed them. The calls are words filed in the database; no cut-off is given here.

Legend:
[1] = Antioxidant activity assessed as DPPH-radical scavenging activity at 1 mM incubated for 30 mins under dark condition by microplate reader based assay relative to control; assay type: functional
Summary of the method: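 20 µL of 10 mM DMSO stock mixed with 180 µL of 0.2 mM DPPH in methanol (stated test level 1 mM). L-ascorbic acid served as the positive control. Kept 30 min in the dark, then absorbance read at 517 nm. Scavenging % = 100×(Ac−As)/Ac against the untreated control. Three independent experiments, mean ± SD.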

Mus musculus [2] = species: Mus musculus; assay: Inhibition of tyrosinase in alpha-MSH-stimulated mouse B16F10 cells assessed as reduction in melanin levels at 25 uM incubated for 24 hrs by microplate reader based assay relative to control
Summary of the method: (§1)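 B16F10 cells were seeded at 5x10^4 per well and cultured 24 h at 37 °C, 5% CO2. They were then co-treated with 1 µM α-MSH and test agent (0, 5, 10 or 25 µM) for 24 h, with kojic acid at 25 µM alongside. After two PBS washes, melanin was dissolved in 200 µL 1 M NaOH for 1 h and OD405 read. Triplicate runs.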

Mus musculus [3] = species: Mus musculus; assay: Inhibition of tyrosinase in alpha-MSH-stimulated mouse B16F10 cells assessed as reduction in melanin levels at 5 uM incubated for 24 hrs by microplate reader based assay relative to control; summary of the method: as §1
Mus musculus [4] = species: Mus musculus; assay: Inhibition of tyrosinase in alpha-MSH-stimulated mouse B16F10 cells at 25 uM incubated for 24 hrs by microplate reader based assay
Summary of the method: (§2)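 B16F10 cells were seeded at 5x10^4 per well and cultured 24 h, then given 1 µM α-MSH plus agent (0–25 µM; kojic acid 25 µM; arbutin 400 µM) for 24 h. Cells were PBS-washed and lysed in 1% Triton X-100, 0.1 mM PMSF, 50 mM phosphate pH 6.8. Lysate was frozen at −80 °C, then centrifuged. 80 µL supernatant was mixed with 20 µL 10 mM L-DOPA, held 30 min at 37 °C, and OD500 read. Triplicate runs.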

Mus musculus [5] = species: Mus musculus; assay: Inhibition of tyrosinase in alpha-MSH-stimulated mouse B16F10 cells assessed as reduction in melanin levels at 10 uM incubated for 24 hrs by microplate reader based assay relative to control; summary of the method: as §1
B16-F10 = assay: Cytotoxicity in mouse B16F10 cells assessed as reduction in cell viability up to 25 uM incubated for 24 hrs by WST-8 assay; assay type: cell-based; conditions: b16-f10, 24 h
Summary of the method: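 B16F10 murine melanoma cells were grown in DMEM with 10% FBS, penicillin and streptomycin at 37 °C and 5% CO2, seeded at 5x10^4 per well and cultured 24 h. They were then dosed at 0, 5, 10 or 25 for 24 h. WST-8 reagent was added, and OD450 was read. Viability is given as % of untreated cells; triplicate runs.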

Mus musculus [6] = species: Mus musculus; assay: Inhibition of tyrosinase in alpha-MSH-stimulated mouse B16F10 cells at 400 uM incubated for 24 hrs by microplate reader based assay; summary of the method: as §2

## O=C1O[C@H]([C@@H](O)CO)C(O)=C1O
[1]
  inhibition: 84.6%

## O=C(/C=C/c1ccc(O)c(O)c1)NC(=O)c1ccccc1
Mus musculus [2]
  inhibition: 61.8%
Mus musculus [3]
  inhibition: 21.6%
[1]
  inhibition: 82.9%
Mus musculus [4]
  inhibition: 76.8%
Mus musculus [5]
  inhibition: 37.6%
B16-F10
  Activity: Non-Toxic

## O=C(/C=C/c1cc(Br)c(O)c(Br)c1)NC(=O)c1ccccc1
[1]
  inhibition: inactive

## COc1ccc(/C=C/C(=O)NC(=O)c2ccccc2)c(OC)c1
[1]
  inhibition: 5.76%

## O=C(/C=C/c1ccc(O)cc1)NC(=O)c1ccccc1
[1]
  inhibition: 4.89%

## O=c1cc(CO)occ1O
Mus musculus [2]
  inhibition: 39%
Mus musculus [4]
  inhibition: 50.3%

## COc1ccc(/C=C/C(=O)NC(=O)c2ccccc2)cc1OC
[1]
  inhibition: 4.82%

## COc1cc(/C=C/C(=O)NC(=O)c2ccccc2)cc(OC)c1OC
[1]
  inhibition: 6.9%

## OC[C@H]1O[C@@H](Oc2ccc(O)cc2)[C@H](O)[C@@H](O)[C@@H]1O
Mus musculus [6]
  inhibition: 41.8%

## COc1cc(/C=C/C(=O)NC(=O)c2ccccc2)cc(OC)c1O
[1]
  inhibition: 3.76%

## COc1ccc(/C=C/C(=O)NC(=O)c2ccccc2)cc1
[1]
  inhibition: 5.61%

## COc1ccc(/C=C/C(=O)NC(=O)c2ccccc2)cc1O
Mus musculus [2]
  inhibition: 48%
Mus musculus [3]
  inhibition: 9.06%
[1]
  inhibition: 7.02%
Mus musculus [4]
  inhibition: 59.7%
Mus musculus [5]
  inhibition: 31.2%
B16-F10
  Activity: Non-Toxic

## O=C(/C=C/c1ccc(O)c(Br)c1)NC(=O)c1ccccc1
[1]
  inhibition: 17.3%
